From PubChem
This is a sample that favours compounds with a hit; in the whole collection about 3.1% have one here.
UBC13 polyUb = blocks human UBC13 polyubiquitin chain formation; P61088; TR-FRET; inhibition, % at 20 µM; 0.47% of 330,000 active; AID 485273; in the data active = inhibition above about 45%, passing the limit was not always enough; inconclusive = no clear call, values can overlap the other calls
Target sequence (P61088 whole entry, looked up): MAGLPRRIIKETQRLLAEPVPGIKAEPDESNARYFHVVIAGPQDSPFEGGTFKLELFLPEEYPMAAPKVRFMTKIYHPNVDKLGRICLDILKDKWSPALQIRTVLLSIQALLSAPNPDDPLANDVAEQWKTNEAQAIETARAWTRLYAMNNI
SENP8 block-1 = inhibitors of human SENP8 protease; recombinant SENP8, Nedd8 substrate fluorescence; inhibition, % at 20 µM; 0.64% of 360,000 active; Q96LD8; in the data active = inhibition mostly above about 40%, no sharp cut-off; inactive = mostly below about 27%
SENP6 block = inhibitors of human SENP6 protease; Recombinant SENP6 catalytic domain, aminoluciferin luminescence; inhibition, % at 10 µM; 1.8% of 330,000 active;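 active = inhibition above about 50% at the single tested dose, limit read from the data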;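 note: plate controls were DMSO wells with enzyme for no effect and DMSO wells lacking enzyme for full effect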
Apaf-1 inh = human Apaf-1 inhibition; reconstituted apoptosome caspase-3 activity, DEVD-Rh110 fluorescence; inhibition, % at 20 µM; 0.71% of 330,000 active; active = inhibition of at least 40% at 20 µM;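 note: plate controls were DMSO wells for no effect and DEVD-CHO caspase inhibitor wells for full effect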
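Medium: Hepes buffer, pH 7.5 / System: biochemical Apaf-1 apoptosome reconstitution / Measured by: Rh110 fluorescence, excitation 480 nm, emission 540 nm / Times: compound with Apaf-1, dATP, procaspase-3 30 min, then 50 min reaction, room temperature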
SENP8 block-2 = blocks the human protease SENP8. Q96LD8. purified SENP8, Z-RLRGG-aminoluciferin cleavage, luminescence. inhibition, % at 10 µM. 1.2% of 330,000 active. AID 2540; in the data active = inhibition above about 50%
SENP7 block = inhibitors of human SENP7 protease; recombinant SENP7, Z-RLRGG-aminoluciferin luminescence, 40 min; Q9BQF6; inhibition, % at 5 µM; 1.5% of 330,000 active;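 active = inhibition above about 50% at the single test dose, limit read from the data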;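 note: plate controls were DMSO with enzyme for no effect and no enzyme buffer wells for full effect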
Target sequence (Q9BQF6 706-1050 limits assumed): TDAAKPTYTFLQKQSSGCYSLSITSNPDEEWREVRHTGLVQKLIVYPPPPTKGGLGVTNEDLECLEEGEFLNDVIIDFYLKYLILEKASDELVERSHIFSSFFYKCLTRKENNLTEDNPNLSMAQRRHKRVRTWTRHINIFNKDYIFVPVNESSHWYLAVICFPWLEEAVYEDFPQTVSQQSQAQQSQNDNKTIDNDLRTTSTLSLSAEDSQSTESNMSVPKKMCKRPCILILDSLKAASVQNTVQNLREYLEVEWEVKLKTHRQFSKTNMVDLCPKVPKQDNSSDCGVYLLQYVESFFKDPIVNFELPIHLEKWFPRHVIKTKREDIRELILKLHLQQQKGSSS
SENP8 inh conf = SENP8 (human) inhibition, single concentration confirmation | shares compounds with SENP8 block-1 | 15% of 1,400 active | purified SENP8, Nedd8-AMC/pro-Nedd8 cleavage fluorescence, 30 min | AID 624319 | inhibition, % at 25 µM; in the data active = inhibition mostly above about 39%, no sharp cut-off; inactive = mostly below about 34%
Active calls of the source: *; ! = repeats disagree.

CCCOc1ccc(CCC(=O)N/N=C/c2ccco2)cc1 was read as UBC13 polyUb -2, SENP8 block-1 44*, SENP6 block -11, Apaf-1 inh -16, SENP8 block-2 5, SENP7 block 4 and SENP8 inh conf 17.
COc1ccc(C=NN=C2c3ccccc3-c3ccccc32)cc1OC was read as SENP8 block-1 26.
Screening Cc1ccc(-c2csc(NC(=O)c3cccc([N+](=O)[O-])c3)n2)cc1 returned UBC13 polyUb -9, SENP8 block-1 48*, SENP6 block -2, Apaf-1 inh -7, SENP8 block-2 0, SENP7 block -9 and SENP8 inh conf 19.
Screening CC1=C(C(=O)N(C)C)CC(CC(=O)NCc2cccs2)C(=O)N1CCC1=CCCCC1 (stereo not drawn) returned SENP8 block-1 -27.
`CC1(C)SC(=S)N(/N=C/c2ccccc2)C1N(O)C(=O)Nc1ccc([N+](=O)[O-])cc1` (stereo not drawn) gave UBC13 polyUb -9, SENP8 block-1 44*, SENP6 block -9, Apaf-1 inh 21, SENP8 block-2 1, SENP7 block 4 and SENP8 inh conf 10.
Screening O=C(O/N=C\c1ccc(N2CCCCC2)c([N+](=O)[O-])c1)c1cccc(Cl)c1 returned UBC13 polyUb -13, SENP8 block-1 59*, SENP6 block 1, Apaf-1 inh 16, SENP8 block-2 -1, SENP7 block 7 and SENP8 inh conf 15.
Screening COc1ccc(/C=N\Nc2ccccc2[N+](=O)[O-])c(C(=O)O)c1OC returned UBC13 polyUb -107, SENP8 block-1 32, SENP6 block -4, Apaf-1 inh 9, SENP8 block-2 0 and SENP7 block 7.
Screening CCOCCCNC(=O)C1CCCN(S(=O)(=O)CC)C1 (stereo not drawn) returned UBC13 polyUb 1, SENP8 block-1 46*, SENP6 block 0, Apaf-1 inh -2, SENP8 block-2 -2, SENP7 block -1 and SENP8 inh conf -4.
COc1ccc(C(=O)c2sc(Nc3ccccc3)c(C(=O)Nc3ccc(OC)c(OC)c3)c2N)cc1 was read as UBC13 polyUb -19, SENP8 block-1 50*, SENP6 block 2, Apaf-1 inh -2, SENP8 block-2 -3, SENP7 block 2 and SENP8 inh conf 11.
`COCCCNC(=O)c1ccc2c(c1)OCO2` gave UBC13 polyUb 6, SENP8 block-1 45*, SENP6 block 1, Apaf-1 inh -2, SENP8 block-2 -2, SENP7 block 5 and SENP8 inh conf 12.
COCc1c(C)cc(C)c(/C=N/O)c1C was read as UBC13 polyUb -4, SENP8 block-1 47*, SENP6 block 5, Apaf-1 inh 6, SENP8 block-2 8, SENP7 block 0 and SENP8 inh conf 10.
Cc1c(Cl)c(C(=O)NNC(=S)NCc2ccco2)nn1C was read as UBC13 polyUb -6, SENP8 block-1 40*, SENP6 block -12, Apaf-1 inh 0, SENP8 block-2 -10, SENP7 block -7 and SENP8 inh conf 14.
For C=C1C[C@@H]2C[C@@H]2CN(S(=O)(=O)c2ccc(C)cc2)[C@@H]1COCc1ccccc1 the results were SENP8 block-1 13.
For Cc1ccc(SCc2nnc(NC(=O)c3ccccc3)s2)cc1 the results were UBC13 polyUb -10, SENP8 block-1 40*, SENP6 block 3, Apaf-1 inh 24, SENP8 block-2 2, SENP7 block 9 and SENP8 inh conf 12.
Screening CCCCOCCCNC(=O)C[C@@H]1C[C@@]2(C(=O)OC)CCCCC=C2N(Cc2ccccc2)C1=O returned SENP8 block-1 18.
`O=C(N/N=C1\CCCc2ccccc21)c1ccccc1Cl` gave UBC13 polyUb 2, SENP8 block-1 6, SENP6 block 18, Apaf-1 inh -2, SENP8 block-2 -1 and SENP7 block 4.
Screening CCOC(=O)/C(C#N)=C\C=C1C=CN(C)C=C1 returned UBC13 polyUb -269, SENP8 block-1 52*, SENP6 block 9, Apaf-1 inh 4, SENP8 block-2 2, SENP7 block 11 and SENP8 inh conf 36.
Screening Clc1ss/c(=N\c2ccccn2)c1Cl returned UBC13 polyUb 1, SENP8 block-1 49*, SENP6 block 15, Apaf-1 inh 21, SENP8 block-2 -3, SENP7 block 13 and SENP8 inh conf 29.
Screening Cc1ccc(C)c(C(=O)COC(=O)c2cccc(N3C(=O)c4c(C)nc5ccccc5c4C3=O)c2)c1 returned UBC13 polyUb -13, SENP8 block-1 42*, SENP6 block 2, Apaf-1 inh 5, SENP8 block-2 4, SENP7 block 5 and SENP8 inh conf 14.
Screening O=C(Nc1ccccc1N1CCCC1)c1ccc([N+](=O)[O-])o1 returned UBC13 polyUb -18, SENP8 block-1 40*, SENP6 block 22, Apaf-1 inh 2, SENP8 block-2 -3, SENP7 block 14 and SENP8 inh conf 54*.
Screening O=[N+]([O-])c1ccc(N2CCN(CCO)CC2)cc1Sc1ccccn1 returned UBC13 polyUb -4, SENP8 block-1 19, SENP6 block -2, Apaf-1 inh -5, SENP8 block-2 1 and SENP7 block 0.
For O=C(CCCCn1c(=O)c2ccccc2n(CC(=O)NC2CCCC2)c1=O)NC1CCCC1 the results were UBC13 polyUb 8, SENP8 block-1 8, SENP6 block -11, Apaf-1 inh 0, SENP8 block-2 4 and SENP7 block -7.
Screening Oc1ccccc1-c1n[nH]c(-c2ccccc2O)n1 returned SENP8 block-1 -85.
CCOC(=O)C1CCN(S(=O)(=O)c2ccc(-c3nc4ccccc4s3)s2)CC1 was read as UBC13 polyUb 2, SENP6 block 32, Apaf-1 inh 6, SENP8 block-2 21 and SENP7 block 1.
`Cc1cc(=O)[nH]c(N/N=C/C(C)c2ccccc2)n1` (stereo not drawn) gave UBC13 polyUb 15, SENP8 block-1 47*, SENP6 block -16, Apaf-1 inh -11, SENP8 block-2 0, SENP7 block 4 and SENP8 inh conf 0.
Screening Cc1ccc(C(=O)Nc2nc(=O)n(C)s2)cc1 returned UBC13 polyUb 2, SENP8 block-1 6, SENP6 block 49, Apaf-1 inh -18, SENP8 block-2 6 and SENP7 block 38.
For CC(C)[C@@H](C(=O)NC1CC1)N1C(=O)N2CCc3c([nH]c4ccccc34)[C@@]2(C)C1=O the results were UBC13 polyUb 5, SENP8 block-1 51*, SENP6 block 0, Apaf-1 inh -7, SENP8 block-2 1, SENP7 block -2 and SENP8 inh conf 7.
Cc1ccc(OC(C)C(=O)N(Cc2cccs2)C2CCS(=O)(=O)C2)cc1C (stereo not drawn) was read as UBC13 polyUb 6, SENP8 block-1 41*, SENP6 block 5, Apaf-1 inh -2, SENP8 block-2 -11, SENP7 block 6 and SENP8 inh conf 8.
